Data on one compound can be found in ChEMBL document CHEMBL3414473.

Calls of active or inactive are those of the source. No cut-off for these calls is given here.

Test [1] has as its system LNCaP. In words: Antiproliferative activity against human LNCAP cells assessed as suppression of cell viability after 24 hrs by MTT assay. The test is classed as functional, cell-based. In short, it runs like this: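 LNCaP cells seeded at 5000/well on poly-L-lysine-coated plates in 10% FBS; 24 h later exposed to agents in serum-free medium for 24 h. Viability expressed as percent of vehicle control; IC50 derived.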
In general terms: Tetrazolium assays rely on reduction of a dye to a coloured formazan, in cell work by metabolically active cells.

Test [2] has as its system PC-3. In words: In vivo antitumor efficacy in human PC3 cells xenografted athymic nude mouse assessed as inhibition of tumor growth at 100 mg/kg, po for 21 days relative to vehicle treated control. Also noted: dose 100 mg/kg. The test is classed as functional, organism-based. In short, it runs like this: (§1)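 Athymic nude mice given PC-3 cells sc (1 × 10⁶ per mouse); at about 50 mm³, randomized (n = 7) and dosed once daily for 21 days either ip at 50 mg/kg (vehicle saline/PEG400/DMSO/Tween 80, 65:20:10:5) or by oral gavage at 100 mg/kg (vehicle 0.5% methylcellulose/0.1% Tween 80 in water). Tumor volume measured weekly by calipers (width² × length × 0.52); phospho-proteins checked by Western blotting of tumor lysates.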
On the technique in general: A xenograft is tissue or cells of one species grown in another, often human tumour cells in immunodeficient mice.

Test [3] addresses T1, PH domain leucine-rich repeat-containing protein phosphatase 1 (Homo sapiens, UniProt O60346). In words: Inhibition of PHLPP1-mediated reduction in phosphorylation of Akt at Ser473 in human PC3 cells after 24 hrs by Western blot analysis. The test is classed as cell-based. Particulars: PC-3. In short, it runs like this:
(§2)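 LNCaP or PC-3 cells treated at various concentrations for 24 h in serum-free medium. Lysed in SDS buffer (50 mM Tris pH 8, 10 mM EDTA, 1% SDS, protease inhibitors); equal protein run on SDS-PAGE and transferred to nitrocellulose. Primary antibodies 1:1000 overnight at 4 °C, HRP secondary 1:2000; detected by ECL.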
(In general: Immunoblotting shows a protein as a band on a membrane.)

Test [4] relates to LNCaP. In words: Induction of Akt-PHLPP1 complex to human LNCAP cell membrane after 24 hrs by immunofluorescence staining analysis. The class given is functional, cell-based.
The target in test [5] is T1, PH domain leucine-rich repeat-containing protein phosphatase 1. The test can be described thus: Inhibition of PHLPP1-mediated reduction in phosphorylation of IKK in human LNCAP cells after 24 hrs by Western blot analysis. The test is classed as cell-based. A digest of the protocol:
as §2

Test [6] shares this target. The test can be described thus: Inhibition of PHLPP1-mediated reduction in phosphorylation of Akt at Thr308 in human LNCAP cells after 24 hrs by Western blot analysis. The test is classed as cell-based. A digest of the protocol: as §2
In test [7] the test system is LNCaP. The test can be described thus: Induction of ILK localization to human LNCAP cell membrane at 5 uM after 24 hrs by immunofluorescence staining analysis. The class given is functional, cell-based. A digest of the protocol:
(§3)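 LNCaP cells on poly-L-lysine-coated surfaces, treated in serum-free medium for 24 h. Fixed in 4% formaldehyde, permeabilized with 0.1% Triton X-100, blocked in 1% FBS, primary antibody (1:300) overnight, then Alexa Fluor secondary 2 h; DAPI nuclei; confocal imaging with cross-sectional fluorescence intensity analysis.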

Test [8] deals with T1, PH domain leucine-rich repeat-containing protein phosphatase 1. The test can be described thus: Binding affinity to GST-tagged PH domain of PHLPP1 (unknown origin) by surface Plasmon resonance spectroscopy. In short, it runs like this: (§4)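 SPR: GST-tagged PH domain fusion protein immobilized on CM5 chip by amine coupling to about 17000 RU. Analyte injected at 1–20 µM at 30 µL/min; DMSO in samples and running buffer ≤1% (v/v). Kd obtained from sensorgram fitting.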

The test system of test [9] is PC-3. In words: Antiproliferative activity against human PTEN-negative PC3 cells assessed as suppression of cell viability after 24 hrs by MTT assay in serum free medium. The class given is functional, cell-based.
Test [10] deals with PC-3. The test can be described thus: In vivo antitumor efficacy in human PC3 cells xenografted athymic nude mouse assessed as inhibition of tumor growth at 50 mg/kg, ip for 21 days relative to vehicle treated control. The test is classed as functional, organism-based. Also noted: dose 50 mg/kg. A digest of the protocol: as §1
Test [11] has as its target T1, PH domain leucine-rich repeat-containing protein phosphatase 1. In words: Inhibition of PHLPP1-mediated reduction in phosphorylation of MDM2 in human PC3 cells after 24 hrs by Western blot analysis. The class given is cell-based. Particulars: PC-3. In short, it runs like this: as §2
Test [12] has the same target. In words: Inhibition of PHLPP1-mediated reduction in phosphorylation of Akt at Thr308 in human PC3 cells after 24 hrs by Western blot analysis. The class given is cell-based. Particulars: PC-3. A digest of the protocol:
as §2

Test [13] relates to LNCaP. In words: Induction of PHLPP1 localization to human LNCAP cell membrane at 5 uM after 24 hrs by immunofluorescence staining analysis. The test is classed as functional, cell-based. A digest of the protocol: as §3
In test [14] the target is T2, 3-phosphoinositide-dependent protein kinase 1 (Homo sapiens, UniProt O15530).
T2 sequence (O15530 whole entry): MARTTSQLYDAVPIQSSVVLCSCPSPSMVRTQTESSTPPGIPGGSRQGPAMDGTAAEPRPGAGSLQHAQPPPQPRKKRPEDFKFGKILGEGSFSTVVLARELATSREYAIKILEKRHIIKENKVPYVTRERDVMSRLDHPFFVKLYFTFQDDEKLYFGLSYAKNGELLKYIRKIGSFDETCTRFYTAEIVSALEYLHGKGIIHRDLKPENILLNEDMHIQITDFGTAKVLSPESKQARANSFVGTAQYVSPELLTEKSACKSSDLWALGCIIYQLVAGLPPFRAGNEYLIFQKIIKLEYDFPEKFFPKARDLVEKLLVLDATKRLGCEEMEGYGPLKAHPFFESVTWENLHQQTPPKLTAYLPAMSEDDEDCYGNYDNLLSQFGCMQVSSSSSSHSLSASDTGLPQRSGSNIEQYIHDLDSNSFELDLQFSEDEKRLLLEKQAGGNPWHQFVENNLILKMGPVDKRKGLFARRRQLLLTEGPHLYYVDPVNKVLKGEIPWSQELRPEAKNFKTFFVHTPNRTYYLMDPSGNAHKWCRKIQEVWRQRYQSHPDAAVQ
In words: Binding affinity to GST-tagged PH domain of PDK1 (unknown origin) by surface Plasmon resonance spectroscopy. A digest of the protocol:
as §4

Test [15] has as its system PC-3. The test can be described thus: In vivo antitumor efficacy in human PC3 cells xenografted athymic nude mouse assessed as decrease in phosphorylation of Akt at Ser473 in tumor at 100 mg/kg, po for 21 days relative to vehicle treated control. Also noted: dose 100 mg/kg. The test is classed as functional, organism-based. In short, it runs like this: as §1
The target of test [16] is T1, PH domain leucine-rich repeat-containing protein phosphatase 1. Particulars: LNCaP, 2.5 to 25 uM.
In test [17] the test system is PC-3. In words: In vivo antitumor efficacy in human PC3 cells xenografted athymic nude mouse assessed as decrease in phosphorylation of Akt at Thr308 in tumor at 100 mg/kg, po for 21 days relative to vehicle treated control. The class given is functional, organism-based. Also noted: dose 100 mg/kg. In short, it runs like this:
as §1

Test [18] concerns PC-3. In words: In vivo antitumor efficacy in human PC3 cells xenografted athymic nude mouse assessed as decrease in phosphorylation of Akt at Ser473 in tumor at 50 mg/kg, ip for 21 days relative to vehicle treated control. The class given is functional, organism-based. Also noted: dose 50 mg/kg. A digest of the protocol:
as §1

The test system of test [19] is LNCaP. The test can be described thus: Induction of Akt localization to human LNCAP cell membrane at 5 uM after 24 hrs by immunofluorescence staining analysis. The class given is functional, cell-based. In short, it runs like this:
as §3

Test [20] has as its system LNCaP. In words: Induction of Akt localization to human LNCAP cell membrane after 24 hrs by immunofluorescence staining analysis. The test is classed as functional, cell-based. A digest of the protocol:
as §3

In test [21] the test system is LNCaP. The test can be described thus: Induction of PHLPP1 localization to human LNCAP cell membrane after 24 hrs by immunofluorescence staining analysis. The test is classed as functional, cell-based. In short, it runs like this: as §3
Test [22] relates to PC-3. The test can be described thus: In vivo antitumor efficacy in human PC3 cells xenografted athymic nude mouse assessed as decrease in phosphorylation of IKK in tumor at 50 mg/kg, ip for 21 days relative to vehicle treated control. The class given is functional, organism-based. On the set-up: dose 50 mg/kg. In short, it runs like this: as §1
For test [23], the system named is PC-3. In words: In vivo antitumor efficacy in human PC3 cells xenografted athymic nude mouse assessed as decrease in phosphorylation of IKK in tumor at 100 mg/kg, po for 21 days relative to vehicle treated control. The test is classed as functional, organism-based. On the set-up: dose 100 mg/kg. A digest of the protocol: as §1

T1 sequence (O60346 whole entry, the tested form may be a part): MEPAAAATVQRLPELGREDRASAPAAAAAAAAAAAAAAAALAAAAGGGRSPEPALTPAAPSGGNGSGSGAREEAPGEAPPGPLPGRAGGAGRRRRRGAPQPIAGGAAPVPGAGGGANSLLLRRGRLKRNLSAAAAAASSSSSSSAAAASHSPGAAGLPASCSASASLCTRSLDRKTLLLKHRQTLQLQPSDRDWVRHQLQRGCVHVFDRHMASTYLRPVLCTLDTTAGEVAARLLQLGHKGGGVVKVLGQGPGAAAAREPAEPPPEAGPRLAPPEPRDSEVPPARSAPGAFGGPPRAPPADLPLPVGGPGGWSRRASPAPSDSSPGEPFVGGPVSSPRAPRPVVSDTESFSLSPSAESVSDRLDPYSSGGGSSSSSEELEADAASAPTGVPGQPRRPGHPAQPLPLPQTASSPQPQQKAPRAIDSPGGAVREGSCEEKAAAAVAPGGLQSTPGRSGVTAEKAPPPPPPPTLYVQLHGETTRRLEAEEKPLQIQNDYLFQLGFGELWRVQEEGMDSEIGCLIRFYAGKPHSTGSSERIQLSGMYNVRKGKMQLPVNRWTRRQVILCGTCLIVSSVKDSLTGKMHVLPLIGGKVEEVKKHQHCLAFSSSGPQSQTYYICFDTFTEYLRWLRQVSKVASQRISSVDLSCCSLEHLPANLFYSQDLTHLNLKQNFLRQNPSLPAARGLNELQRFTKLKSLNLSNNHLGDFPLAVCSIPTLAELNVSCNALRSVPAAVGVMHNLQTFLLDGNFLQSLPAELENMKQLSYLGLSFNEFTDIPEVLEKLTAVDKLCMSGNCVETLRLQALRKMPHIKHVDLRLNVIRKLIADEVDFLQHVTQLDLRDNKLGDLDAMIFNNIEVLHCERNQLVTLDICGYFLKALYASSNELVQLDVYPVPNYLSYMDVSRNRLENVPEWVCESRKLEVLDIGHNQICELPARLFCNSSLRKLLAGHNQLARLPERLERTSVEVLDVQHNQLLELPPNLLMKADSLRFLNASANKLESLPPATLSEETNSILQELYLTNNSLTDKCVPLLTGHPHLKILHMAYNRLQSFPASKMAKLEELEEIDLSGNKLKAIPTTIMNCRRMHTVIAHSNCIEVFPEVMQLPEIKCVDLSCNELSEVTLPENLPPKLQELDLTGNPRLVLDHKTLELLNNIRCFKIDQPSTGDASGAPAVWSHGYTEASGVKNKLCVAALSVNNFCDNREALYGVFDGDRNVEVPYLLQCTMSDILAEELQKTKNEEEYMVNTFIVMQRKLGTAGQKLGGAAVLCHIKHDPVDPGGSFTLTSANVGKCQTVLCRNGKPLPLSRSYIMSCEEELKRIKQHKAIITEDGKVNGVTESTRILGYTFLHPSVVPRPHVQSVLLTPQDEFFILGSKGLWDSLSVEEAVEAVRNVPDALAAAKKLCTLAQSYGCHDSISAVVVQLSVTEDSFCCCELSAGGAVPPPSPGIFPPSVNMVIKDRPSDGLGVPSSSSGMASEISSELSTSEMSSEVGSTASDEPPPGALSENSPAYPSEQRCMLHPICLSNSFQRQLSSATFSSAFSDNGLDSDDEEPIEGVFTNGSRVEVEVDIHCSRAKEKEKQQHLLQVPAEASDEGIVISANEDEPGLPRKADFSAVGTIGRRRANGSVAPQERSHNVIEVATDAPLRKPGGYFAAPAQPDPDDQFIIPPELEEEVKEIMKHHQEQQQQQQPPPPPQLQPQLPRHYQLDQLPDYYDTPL

For the compound `Cc1c(S(N)(=O)=O)cc2c(c1C)OC(C)(CCCC(C)C)CC2` (stereo not drawn), in the test with LNCaP [1], the half-inhibitory concentration (IC50) (as a rule, the concentration at which inhibition is half-maximal) worked out at 3000 nM. Moreover, the outcome in the test on PC-3 [2], in the test on PC-3 [9], in the test with PC-3 [10], with LNCaP [13], with PC-3 [15] and with LNCaP [19] was Active. The result in the test with PC-3 [23] was Active. Further, the inhibition entry in test [3], in test [5] and in [11] was “Dose-dependent effect” throughout. The Activity entry in the test on LNCaP [4], in the test with LNCaP [20] and with LNCaP [21] was “Dose-dependent effect” each time. Moreover, the inhibition result (in test [6]; in [12]; in the test on PC-3 [17]) was “inactive” in each case. Besides, in the test with LNCaP [7], the outcome was inactive. For the same compound, the Kd (usually the concentration at which binding is half-saturated) in test [8] stood at 720 nM; in test [14], 19500 nM. For the same compound, the inhibition result (in test [16]; with PC-3 [18]; with PC-3 [22]) was “Active” in each case.
